Reference: publication PMC4050360 (Results in Pharma Sciences, 2014)
Values after ≈ are worked out from the molar mass of the structure shown.

How the values were obtained:
[1] = ref 41 (Scifinder); cited from earlier work
[2] = cited from earlier work
[3] = In vivo pharmacokinetic study, intravenous emulsion; parameters: species or system female Sprague Dawley rats; conditions: rat
Summary of the method: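 Female Sprague Dawley rats (248–276 g; n = 6/group) received a tail-vein dose molar equivalent to 5 mg aripiprazole/kg. Vehicle: submicron emulsion (20% w/w MCT oil, 1.2% lecithin, 2% glycerol, water; 1 mg aripiprazole-equivalent/mL). K-EDTA blood was sampled at 5, 15, 30 min and 1–24 h. Acidified-acetonitrile plasma extracts with d8 internal standard were analysed by positive-ESI MRM. Two-compartment fit; trapezoidal AUC extrapolated to infinity; mean ± SEM.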

[4] = female, Sprague Dawley, plasma, iv, 5 mg/kg

Row | clearance ([3]; female, Sprague Dawley, plasma, iv, 5 mg aripiprazole/kg (molar equivalent)) [mL/min/kg] | Vd [3, 4] [L/kg] | half-life [3, 4] [h] | AUC0?8 ([3]; i.v., molar equivalent to 5 mg aripiprazole/kg, n = 6, mean ± SEM) [nmol?h/L] | SMILES | Estimated pKa [1] | solubility in water [2] [µM]
1 | – | – | – | – | O=C1CCc2ccccc2N1 [3,4-dihydro-2(1H)-quinolinone] | 14.6 | –
2 | 22.8 | 8.16 ± 0.75 | ~4.2 | 8176 ± 2647 | O=C1CCc2ccc(OCCCCN3CCN(c4cccc(Cl)c4Cl)CC3)cc2N1 [aripiprazole] | – | 9 (≈ 4.04 µg/mL)
